Measured values: ChEMBL document CHEMBL1795281, “Prenylated Polyhydroxy-p-terphenyls from Aspergillus taichungensis ZHN-7-07” (J Nat Prod, 2011)

Legend:
Assay type in all cases: functional, cell-based
HL-60 = assay: Cytotoxicity against human HL60 cells by MTT assay
Summary of the method: (§1)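 MTT read-out on HL-60 and P-388 cell lines, with adriamycin as the positive control. IC50 values are means of three independent experiments.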

P388 = assay: Cytotoxicity against mouse P388 cells by MTT assay; summary of the method: as §1
A549 = assay: Cytotoxicity against human A549 cells by SRB assay
Summary of the method: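 SRB staining assay on A-549 cells, run alongside an adriamycin positive control. IC50 values are means of three independent experiments.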

## COc1c(-c2ccc(O)cc2)cc(OC)c2c1oc1cc(O)c(O)cc12 [CANDIDUSIN A]
HL-60
  IC50: 77.6 µM
P388
  IC50: 46.8 µM
A549
  IC50: 19.3 µM

## COc1c(-c2ccc(O)c(CC=C(C)C)c2)cc(OC)c2c1oc1cc(O)c(O)cc12 [PRENYLCANDIDUSIN A]
HL-60
  IC50: 11.8 µM
P388
  IC50: 16.5 µM
A549
  IC50: 53.2 µM

## COc1cc(-c2ccc(O)c(O)c2)c(OC)c(O)c1-c1ccc(O)c(O)c1
HL-60
  IC50: 11 µM
P388
  IC50: 9.13 µM
A549
  IC50: 14.3 µM

## COc1cc(-c2ccc(O)cc2)c(OC)c(O)c1-c1cc(O)c(O)c(CC=C(C)C)c1 [PRENYLTERPHENYLLIN C]
HL-60
  IC50: 28.2 µM
P388
  IC50: 86.2 µM
A549
  IC50: > 100 µM

## COc1cc(-c2ccc(O)c(CC=C(C)C)c2)c(OC)c(O)c1-c1ccc(O)cc1 [PRENYLTERPHENYLLIN B]
HL-60
  IC50: 38.6 µM
P388
  IC50: 12.6 µM
A549
  IC50: > 100 µM

## COc1cc(-c2ccc(O)cc2)c(OC)c(O)c1-c1ccc(O)cc1 [TERPHENYLLIN]
HL-60
  IC50: 11 µM
P388
  IC50: 17.8 µM
A549
  IC50: 12.2 µM

## COc1ccc(-c2cc(OC)c3c(oc4cc(O)c(O)cc43)c2OC)cc1 [CANDIDUSIN C]
HL-60
  IC50: 16.5 µM
P388
  IC50: 96.9 µM
A549
  IC50: 83.6 µM

## COc1cc2oc3c(OC)c(-c4ccc(O)c(CC=C(C)C)c4)cc(OC)c3c2cc1O [PRENYLCANDIDUSIN C]
HL-60
  IC50: 10.1 µM
P388
  IC50: 75.7 µM
A549
  IC50: 12.3 µM

## COc1cc(-c2ccccc2)c(OC)c(O)c1-c1ccc(O)c(O)c1
HL-60
  IC50: 9.89 µM
P388
  IC50: 2.7 µM
A549
  IC50: 40.7 µM

## COc1cc(-c2ccc(O)cc2)c(OC)c(O)c1-c1ccc(O)c(CC=C(C)C)c1 [PRENYLTERPHENYLLIN]
HL-60
  IC50: 2.75 µM
P388
  IC50: 1.99 µM
A549
  IC50: 3.62 µM

## COc1cc2oc3c(OC)c(-c4ccc(O)c(CC=C(C)C)c4)cc(OC)c3c2cc1OC [PRENYLCANDIDUSIN B]
HL-60
  IC50: 76.7 µM
P388
  IC50: 1.57 µM
A549
  IC50: 8.61 µM

## COc1cc(-c2ccc(O)c(CC=C(C)C)c2)c(OC)c(O)c1-c1ccc(O)c(O)c1 [PRENYLTERPHENYLLIN A]
HL-60
  IC50: 1.53 µM
P388
  IC50: 10.9 µM
A549
  IC50: 8.32 µM

## COc1cc(-c2ccc(O)cc2)c(OC)c(O)c1-c1ccc(O)c(O)c1
HL-60
  IC50: 9.86 µM
P388
  IC50: 28.1 µM
A549
  IC50: 34.7 µM
